The test system of series [1] is PDE8A–14-3-3ζ interaction. The series can be described thus: Co-immunoprecipitation of PDE8A with HA-14-3-3ζ in treated HEK293T cells. It counts as cell-based, human. The following applies: for change of PDE8A–14-3-3ζ interaction, PKC activator/inhibitor: 1 μM, Fig. 3B.
The next series relates to PDE8A. Particulars: background statement; ref not stated; cited from earlier work.
For another series, the target named is T1, 14-3-3ζ protein (Homo sapiens, UniProt P63104).
T1 sequence (P63104 1-245): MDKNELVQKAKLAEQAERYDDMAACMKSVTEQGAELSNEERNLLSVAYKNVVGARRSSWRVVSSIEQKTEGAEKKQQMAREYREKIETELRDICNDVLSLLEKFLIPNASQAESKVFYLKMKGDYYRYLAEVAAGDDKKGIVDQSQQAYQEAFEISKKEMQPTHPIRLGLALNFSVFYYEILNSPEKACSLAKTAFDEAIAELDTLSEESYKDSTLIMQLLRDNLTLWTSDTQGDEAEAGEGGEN
The series can be described thus: 31P NMR titration of KA14P with 14-3-3ζ protein. It counts as binding. The gist of the method:
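Human 14-3-3ζ expressed from pQE30 in E. coli M15 (0.5 mM IPTG, 3 h, 37 °C), Ni-NTA purified, and stored in 10 mM phosphate pH 6.1 with 50 mM NaCl. Peptide held at 500 μM. Spectra taken with 512 scans, 16 dummy scans and a 10 s recycle delay. A 20 Hz exponential line broadening was applied before Fourier transformation.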

The subject of series [2] is DN-PDE8A (D726A)–14-3-3ζ interaction. The series can be described thus: Co-immunoprecipitation of DN-PDE8A with HA-14-3-3ζ in treated HEK293T cells. It counts as cell-based, human. The following applies: forskolin 100 μM, 15 min; Fig. 3D.
The test system of series [3] is D726A PDE8A mutant (DN-PDE8A). Particulars: cited from earlier work.
A further series addresses 14-3-3ζ (UniProt P63104). The series can be described thus: co-IP, anti-HA IP, Myc/FLAG blot. Particulars: reference: wild type PDE8A; sites S359.
The target of series [4] is KA14P (phosphorylated PDE8A peptide) (human). The series can be described thus: NMR titration.

Square brackets hold non-standard residues; d marks the D form. Peptide text beside a SMILES is read from it. pS = N[C@@H](COP(=O)(O)O)C(=O)O

One may read the Kd as the free concentration of one partner at which half of the binding sites on the other are occupied at equilibrium, for simple one-to-one binding.

Take `CN(C)CCCn1cc(C2=C(c3c[nH]c4ccccc34)C(=O)NC2=O)c2ccccc21` [GX109203X]: the “change of PDE8A–14-3-3ζ interaction, PKC activator/inhibitor” value in series [1] (15 min) is reported as “no change of interaction”.

`O=S(=O)(NCCNC/C=C/c1ccc(Br)cc1)c1cccc2cnccc12` [H89]: the “association of PDE8A and 14-3-3ζ, PKA inhibitor” value in series [1] (100 μM, 15 min pretreatment, then forskolin 100 μM, 15 min, anti-HA IP, Fig. 3A) is on record as “association decreased”.

As for `CC(C)Cn1c(=O)n(C)c(=O)c2[nH]cnc21` [IBMX, 3-isobutyl-1-methylxanthine], the “sensitivity of PDE8A to inhibitor” value with PDE8A is reported as “insensitive”.

For the compound `CC(C)C[C@H](NC(=O)[C@H](COP(=O)(O)O)NC(=O)CNC(=O)[C@H](CCCCN)NC(=O)[C@H](CCCNC(=N)N)NC(=O)[C@H](CCCNC(=N)N)NC(=O)[C@H](CC(=O)O)NC(=O)[C@@H](N)CCCCN)C(=O)N[C@@H](CC(=O)O)C(=O)N[C@H](C(=O)N[C@@H](CCCCN)C(=O)N[C@@H](C)C(=O)N[C@H](C(=O)N[C@@H](C)C(=O)O)C(C)C)C(C)C` [KA14P] (H-KDRRKG[pS]LDVKAVA-OH), on 14-3-3ζ protein, the affinity, expressed as Kd, was 11.3 ± 0.18 µM.

As for `CCCCCCCCCCCCCC(=O)O[C@@H]1[C@@H](C)[C@@]2(O)[C@@H](C=C(CO)C[C@]3(O)C(=O)C(C)=C[C@@H]23)[C@@H]2C(C)(C)[C@]12OC(C)=O` [PMA, phorbol 12-myristate 13-acetate], the “change of PDE8A–14-3-3ζ interaction, PKC activator/inhibitor” value in series [1] (15 min) was “no change of interaction”.

As to `C=C[C@@]1(C)CC(=O)[C@]2(O)[C@@]3(C)[C@@H](O)CCC(C)(C)[C@@H]3[C@H](O)[C@H](OC(C)=O)[C@@]2(C)O1` [forskolin], the “association of PDE8A and 14-3-3ζ, PKA activator” value in series [1] (100 μM, 15 min, serum-free, anti-HA IP, at least three repeats, Fig. 3A) is on record as “increased association”. Moreover, in series [2], the “interaction of DN-PDE8A with 14-3-3ζ” value is on record as “increased further”. Further, the “phosphorylation of DN-PDE8A by PKA following treatment” value in series [3] was “rapidly phosphorylated”.

Regarding `COc1ccc(Cl)c(Nc2nc3ccccc3nc2NS(=O)(=O)c2cccc(NC(=O)C(C)(C)N)c2)c1` [pilaralisib], the “PDE8A–14-3-3ζ interaction, inhibitor of PI3K” value in series [1] (100 μM, 30 min, Fig. 3C) is given as “remained unchanged”.

Take “PDE8A (phosphodiesterase 8A) (from UniProt O60658) S359A”: the “binding against the reference” value with 14-3-3ζ is “lost”.

Turning to “insulin: human insulin; activator of PI3K”, the “PDE8A–14-3-3ζ interaction, activator of PI3K” value in series [1] (200 μM, 30 min, Fig. 3C) is listed as “remained unchanged”.

As for “purified recombinant 14-3-3ζ (from UniProt P63104 1-245) (natural protein)”, the Kd in series [4] was found to be 11.3 µM.

Values taken from paper PMC10926215 (The Journal of Biological Chemistry, 2024).
